In ChEMBL document CHEMBL4725358 (J Med Chem, 2020):
Calls of active or inactive are those of the source. The rule behind the calls is not given here.

Experiments:
[1] = target: Probable G-protein coupled receptor 34 (Mus musculus) (UniProt Q9R1K6); assay: (§1) Agonist activity at mouse GPR34 expressed in HEK293 cells co-transfected with AP-TGFalpha/Galphaq/i1 assessed as induction of ectodomain shedding of membrane bound AP-TGFalpha after 1 hr by p-NPP substrate based microplate reader analysis; assay type: cell-based
In short: (§2)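 HEK293 cells transiently transfected with AP-TGFα, chimeric Gα and mouse GPR34 vectors, then treated with compound. Empty-vector cells (AP-TGFα plus chimeric Gα) served as background. Receptor-specific AP-TGFα release was taken after subtracting that background, and concentration-response curves gave EC50 and Emax. Mean and SEM of 3−8 independent experiments.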

[2] = target: Probable G-protein coupled receptor 34 (Mus musculus, UniProt Q9R1K6); assay: as §1; assay type: cell-based; in short: as §2
[3] = target: Probable G-protein coupled receptor 34 (Mus musculus) (UniProt Q9R1K6); assay: Agonist activity at mouse GPR34 expressed in HEK293 cells co-transfected with AP-TGFalpha/Galphaq/i1 assessed as induction of ectodomain shedding of membrane bound AP-TGFalpha after 1 hr by p-NPP substrate based microplate reader analysis relative to control; assay type: cell-based; in short: as §2
[4] = target: Probable G-protein coupled receptor 34 (Mus musculus) (UniProt Q9R1K6); assay: Agonist activity at mouse GPR34 expressed in HEK293 cells co-transfected with AP-TGFalpha/Galphaq/i1 assessed as induction of ectodomain shedding of membrane bound AP-TGFalpha after 1 hr by p-NPP substrate based microplate reader analysis relative to positive control; assay type: cell-based; in short: as §2
[5] = target: Putative P2Y purinoceptor 10 (Mus musculus, UniProt Q8BFU7); assay: Agonist activity at mouse P2Y10 expressed in HEK293 cells co-transfected with AP-TGFalpha/Galphaq/i1 assessed as induction of ectodomain shedding of membrane bound AP-TGFalpha after 1 hr by p-NPP substrate based microplate reader analysis; assay type: cell-based
In short: (§3)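 Run the same way as the GPR34 shedding assay, but with a mouse P2Y10 expression vector in HEK293 cells alongside AP-TGFα and chimeric Gα. Receptor-specific AP-TGFα release was found by subtracting the empty-vector background. EC50 and Emax came from concentration-response curves. Mean and SEM of 3−8 independent experiments.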

[6] = target: Putative P2Y purinoceptor 10 (Mus musculus) (UniProt Q8BFU7); assay: Agonist activity at mouse P2Y10 expressed in HEK293 cells co-transfected with AP-TGFalpha/Galphaq/i1 assessed as induction of ectodomain shedding of membrane bound AP-TGFalpha after 1 hr by p-NPP substrate based microplate reader analysis relative to control; assay type: cell-based; in short: as §3
[7] = target: Putative P2Y purinoceptor 10 (Mus musculus) (UniProt Q8BFU7); assay: Agonist activity at mouse P2Y10 expressed in HEK293 cells co-transfected with AP-TGFalpha/Galphaq/i1 assessed as induction of ectodomain shedding of membrane bound AP-TGFalpha after 1 hr by p-NPP substrate based microplate reader analysis relative to positive control; assay type: cell-based; in short: as §3
[8] = target: Probable G-protein coupled receptor 34 (Mus musculus) (UniProt Q9R1K6); assay: Agonist activity at mouse GPR34 expressed in HEK293 cells co-transfected with Galphaq/i1 assessed as increase in calcium influx by calcium 5 dye based FLIPR assay; assay type: functional, cell-based
In short: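 Mouse GPR34-expressing HEK293 cells were monitored for calcium influx after compound was added at 100 nM or 10 nM. Each run was done in triplicate and reported as mean and S.D.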

[9] = target: Probable G-protein coupled receptor 34 (Homo sapiens, UniProt Q9UPC5); assay: Agonist activity at human GPR34 expressed in HEK293 cells co-transfected with AP-TGFalpha/Galphaq/i1 assessed as induction of ectodomain shedding of membrane bound AP-TGFalpha after 1 hr by p-NPP substrate based microplate reader analysis; assay type: cell-based
[10] = target: T1, G protein-coupled receptor 34a (Danio rerio, UniProt Q6XCC7); assay: Agonist activity at zebrafish GPR34 type a expressed in HEK293 cells co-transfected with AP-TGFalpha/Galphaq/i1 assessed as induction of ectodomain shedding of membrane bound AP-TGFalpha after 1 hr by p-NPP substrate based microplate reader analysis; assay type: cell-based
T1 sequence (Q6XCC7 whole entry): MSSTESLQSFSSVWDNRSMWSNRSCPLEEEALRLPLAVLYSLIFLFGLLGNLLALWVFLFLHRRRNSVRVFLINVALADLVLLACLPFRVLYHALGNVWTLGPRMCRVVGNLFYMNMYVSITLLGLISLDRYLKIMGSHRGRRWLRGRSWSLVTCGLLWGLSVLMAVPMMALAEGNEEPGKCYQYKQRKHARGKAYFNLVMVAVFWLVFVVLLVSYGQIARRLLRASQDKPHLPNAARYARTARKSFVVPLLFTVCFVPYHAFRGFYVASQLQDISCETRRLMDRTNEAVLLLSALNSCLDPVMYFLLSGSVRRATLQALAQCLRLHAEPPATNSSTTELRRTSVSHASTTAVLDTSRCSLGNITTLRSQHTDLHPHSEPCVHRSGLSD

[11] = target: T2, G protein-coupled receptor 34a (Danio rerio) (UniProt Q6XCC7); assay: Agonist activity at zebrafish GPR34 type a expressed in HEK293 cells co-transfected with AP-TGFalpha/Galphaq/i1 assessed as induction of ectodomain shedding of membrane bound AP-TGFalpha after 1 hr by p-NPP substrate based microplate reader analysis relative to control; assay type: cell-based
T2 sequence (whole entry): T1 sequence (Q6XCC7 whole entry)

[12] = target: T3, G protein-coupled receptor 34b (Danio rerio, UniProt B0S6P9); assay: Agonist activity at zebrafish GPR34 type b expressed in HEK293 cells co-transfected with AP-TGFalpha/Galphaq/i1 assessed as induction of ectodomain shedding of membrane bound AP-TGFalpha after 1 hr by p-NPP substrate based microplate reader analysis; assay type: cell-based
T3 sequence (B0S6P9 whole entry): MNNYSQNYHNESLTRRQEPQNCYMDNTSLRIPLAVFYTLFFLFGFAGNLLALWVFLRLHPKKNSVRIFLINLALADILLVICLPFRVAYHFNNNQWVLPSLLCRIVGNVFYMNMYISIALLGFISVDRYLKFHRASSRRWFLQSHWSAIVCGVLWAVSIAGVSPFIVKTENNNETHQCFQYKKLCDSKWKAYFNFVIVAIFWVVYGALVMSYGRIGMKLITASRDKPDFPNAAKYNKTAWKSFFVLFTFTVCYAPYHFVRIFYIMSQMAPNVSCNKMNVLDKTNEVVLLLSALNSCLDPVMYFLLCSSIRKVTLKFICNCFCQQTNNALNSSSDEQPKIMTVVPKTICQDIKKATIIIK

[13] = target: T4, G protein-coupled receptor 34b (Danio rerio) (UniProt B0S6P9); assay: Agonist activity at zebrafish GPR34 type b expressed in HEK293 cells co-transfected with AP-TGFalpha/Galphaq/i1 assessed as induction of ectodomain shedding of membrane bound AP-TGFalpha after 1 hr by p-NPP substrate based microplate reader analysis relative to control; assay type: cell-based
T4 sequence (whole entry): T3 sequence (B0S6P9 whole entry)

Sequence of Putative P2Y purinoceptor 10 (Mus musculus) (Q8BFU7 whole entry, the tested form may be a part): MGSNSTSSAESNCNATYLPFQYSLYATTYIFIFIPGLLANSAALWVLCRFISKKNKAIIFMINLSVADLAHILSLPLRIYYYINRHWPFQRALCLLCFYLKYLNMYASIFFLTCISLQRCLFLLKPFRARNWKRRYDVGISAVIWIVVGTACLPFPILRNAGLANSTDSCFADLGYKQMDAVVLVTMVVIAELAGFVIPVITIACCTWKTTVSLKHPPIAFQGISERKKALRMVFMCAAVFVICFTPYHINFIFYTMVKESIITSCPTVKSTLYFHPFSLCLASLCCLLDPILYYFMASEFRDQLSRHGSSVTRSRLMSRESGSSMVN
Sequence of Putative P2Y purinoceptor 10 (Q8BFU7 whole entry, the tested form may be a part): as above
Sequence of Probable G-protein coupled receptor 34 (Mus musculus) (Q9R1K6 whole entry, the tested form may be a part): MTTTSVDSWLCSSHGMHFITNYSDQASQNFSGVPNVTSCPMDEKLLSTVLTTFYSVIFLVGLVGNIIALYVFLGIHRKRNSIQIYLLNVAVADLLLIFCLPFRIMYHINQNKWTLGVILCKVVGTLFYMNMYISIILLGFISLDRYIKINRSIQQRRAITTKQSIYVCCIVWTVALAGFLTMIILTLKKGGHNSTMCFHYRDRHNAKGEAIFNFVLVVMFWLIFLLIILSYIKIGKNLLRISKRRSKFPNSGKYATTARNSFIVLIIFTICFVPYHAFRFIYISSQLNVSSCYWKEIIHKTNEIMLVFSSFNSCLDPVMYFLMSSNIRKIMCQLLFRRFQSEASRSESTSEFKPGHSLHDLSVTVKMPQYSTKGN
Sequence of Probable G-protein coupled receptor 34 (Mus musculus, UniProt Q9R1K6) (Q9R1K6 whole entry, the tested form may be a part): as above
Sequence of Probable G-protein coupled receptor 34 (Homo sapiens, UniProt Q9UPC5) (Q9UPC5 whole entry, the tested form may be a part): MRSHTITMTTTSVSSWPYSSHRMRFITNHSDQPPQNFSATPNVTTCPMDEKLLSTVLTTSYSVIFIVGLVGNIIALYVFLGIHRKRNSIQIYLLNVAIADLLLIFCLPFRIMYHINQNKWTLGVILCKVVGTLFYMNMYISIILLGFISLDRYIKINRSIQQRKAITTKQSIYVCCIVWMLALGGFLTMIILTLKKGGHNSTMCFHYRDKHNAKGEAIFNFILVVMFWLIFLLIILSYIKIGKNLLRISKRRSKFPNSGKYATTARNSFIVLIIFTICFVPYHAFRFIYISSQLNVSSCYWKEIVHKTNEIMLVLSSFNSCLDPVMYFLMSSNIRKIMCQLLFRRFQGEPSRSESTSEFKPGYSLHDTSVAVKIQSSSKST

| Structure (SMILES) | pEC50 [1] | EC50 ([2]; hek293) | Emax [3] | fold change (FC) [4] | EC50 [5] [nM] | Emax [6] | fold change (FC) ([7]; filed as agonist) | Activity [8] | EC50 ([2]; read-out: EC50) [nM] | fold change (FC) ([4]; filed as agonist) | Activity ([8]; filed as agonist) | EC50 [9] [nM] | EC50 [10] [nM] | Emax [11] [%] | EC50 [12] [nM] | Emax [13] [%] | fold change (FC) [7] |
| --- | --- | --- | --- | --- | --- | --- | --- | --- | --- | --- | --- | --- | --- | --- | --- | --- | --- |
| CCCCCCCCCCCOc1ccccc1CCC(=O)O[C@H]1CCOC[C@@H]1OP(=O)(O)OC[C@H](N)C(=O)O | inactive | Not Active | inactive | inactive | 12 | 11.1% | 0.14 | inactive | – | – | – | – | – | – | – | – | – |
| CCCCCCCCCCCOc1ccccc1CCC(=O)O[C@@H]1CCOC[C@H]1OP(=O)(O)OC[C@H](N)C(=O)O | – | – | 10.3% | – | 1 | 10.6% | 1.7 | – | 0.83 | 100 | Active | 0.75 | 510 | 14 | 12 | 25 | – |
| CCOC[C@H](COC(=O)CCc1ccccc1OCc1cccc(Oc2ccccc2)c1)OP(=O)(O)OC[C@H](N)C(=O)O | – | – | – | – | > 3000 | – | – | – | 5 | – | – | – | > 3000 | – | 1200 | – | – |
| CCCCCCCC/C=C\CCCCCCCC(=O)OC[C@@H](O)COP(=O)(O)OC[C@H](N)C(=O)O | – | – | – | – | 20 | 13.6% | – | – | – | – | – | – | 130 | 22.1 | 3.5 | 25.1 | – |
| CCCCCCCCCCCOc1ccccc1CCC(=O)O[C@H]1CCOC[C@H]1OP(=O)(O)OC[C@H](N)C(=O)O | – | – | inactive | inactive | 420 | 3.2% | 0.0012 | – | > 3000 | – | – | – | – | – | – | – | – |
| CCCCCCCC/C=C\CCCCCCCC(=O)OC[C@@H](C)OP(=O)(O)OC[C@H](N)C(=O)O | – | – | 12.8% | – | 250 | 12.4% | 0.0054 | – | 24 | 4.8 | – | – | – | – | – | – | – |
| CCCCCCCC/C=C\CCCCCCCC(=O)OCCCOP(=O)(O)OC[C@H](N)C(=O)O | – | – | 6.2% | – | 20 | 13.7% | 0.11 | – | 540 | 0.12 | – | – | – | – | – | – | – |
| CCCCCCCC/C=C\CCCCCCCC(=O)OC[C@@H](COCC)OP(=O)(O)OC[C@H](N)C(=O)O | – | – | 12.3% | – | > 3000 | inactive | – | – | 3.5 | 29 | – | – | – | – | – | – | inactive |
| CCCCCCCC/C=C\CCCCCCCC(=O)O[C@H](COC)COP(=O)(O)OC[C@H](N)C(=O)O | – | – | 9.7% | – | 70 | 2.5% | 0.0088 | – | 160 | 0.52 | – | – | – | – | – | – | – |
| C[C@H](COP(=O)(O)OC[C@H](N)C(=O)O)OC(=O)CCc1ccccc1OCc1cccc(Oc2ccccc2)c1 | – | – | 12% | – | 170 | 13.8% | 0.0099 | – | 6.3 | 16 | – | – | – | – | – | – | – |
| CCCCCCCC/C=C\CCCCCCCC(=O)OC[C@@H](COC)OP(=O)(O)OC[C@H](N)C(=O)O | – | – | 12.9% | – | > 3000 | inactive | – | – | 11 | 12 | – | – | – | – | – | – | inactive |
| COC[C@H](COC(=O)CCc1ccccc1OCc1cccc(Oc2ccccc2)c1)OP(=O)(O)OC[C@H](N)C(=O)O | – | – | 13.5% | – | > 3000 | inactive | – | – | 5.7 | 21 | – | – | – | – | – | – | inactive |
| CCCCCCCC/C=C\CCCCCCCC(=O)OC[C@@H](COCc1ccccc1)OP(=O)(O)OC[C@H](N)C(=O)O | – | – | 9.6% | – | 1400 | 7.3% | 0.00075 | – | 880 | 0.13 | – | – | – | – | – | – | – |
| CCCCCCCC/C=C\CCCCCCCC(=O)OCCCCOP(=O)(O)OC[C@H](N)C(=O)O | – | – | 4.4% | – | 53 | 13.1% | 0.029 | – | 320 | 0.12 | – | – | – | – | – | – | – |
| CCCCCCCCCCCOc1ccccc1CCC(=O)O[C@@H]1COCCC1OP(=O)(O)OC[C@H](N)C(=O)O (single isomer, unassigned) | – | – | 6.4% | – | 840 | 12% | 0.0018 | – | 63 | 1.3 | – | – | – | – | – | – | – |
